The record followed here is ChEMBL document CHEMBL1125106, “1-(Thienylalkyl)imidazole-2(3H)-thiones as potent competitive inhibitors of dopamine beta-hydroxylase” (J Med Chem, 1990).

The subject of assay [1] is Rattus norvegicus. The assay can be described thus: Mean arterial blood pressure was determined in SHR (spontaneous hypertensive rat) with control at a peroral dose of 100 mg/kg. The assay is classed as functional. Conditions: route oral. The gist of the method:
(§1)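 Conscious SHR with a carotid catheter externalized at the nape, allowed about 48 h to recover from surgery. Dosed po at 09:00 with vehicle (50% PEG 400) or compound suspension, with treatments reversed the next day in a cross-over design. Mean arterial pressure recorded as 5 min averages and compared with vehicle by paired t test (mean ± SEM, p<0.05).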

The target in assay [2] is T1, Dopamine beta-hydroxylase (Bos taurus, UniProt P15101).
T1 sequence (P15101 whole entry): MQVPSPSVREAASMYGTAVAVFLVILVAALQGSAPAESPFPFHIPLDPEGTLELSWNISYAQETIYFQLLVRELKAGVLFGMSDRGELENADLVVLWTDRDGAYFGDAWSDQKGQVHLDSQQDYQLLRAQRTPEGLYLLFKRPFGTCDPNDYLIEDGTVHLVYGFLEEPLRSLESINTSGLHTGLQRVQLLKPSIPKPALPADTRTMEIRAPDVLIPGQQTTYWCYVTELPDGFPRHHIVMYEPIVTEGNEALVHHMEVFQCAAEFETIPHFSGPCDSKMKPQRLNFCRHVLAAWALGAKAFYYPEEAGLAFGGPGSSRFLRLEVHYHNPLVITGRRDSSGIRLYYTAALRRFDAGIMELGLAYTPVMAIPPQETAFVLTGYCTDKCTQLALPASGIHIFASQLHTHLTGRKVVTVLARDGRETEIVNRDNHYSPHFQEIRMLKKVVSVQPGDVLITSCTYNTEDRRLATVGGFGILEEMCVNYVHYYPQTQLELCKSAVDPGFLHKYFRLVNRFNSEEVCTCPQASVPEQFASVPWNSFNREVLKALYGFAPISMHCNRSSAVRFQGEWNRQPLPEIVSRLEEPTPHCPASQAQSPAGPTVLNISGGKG
Kind of assay: Inhibitory activity against bovine adrenal dopamine beta-hydroxylase (DBH). The method in brief: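 Commercial bovine DBH, assayed by oxygen consumption on an oxygen electrode at 25.0 °C. Mixture contained 2 mM ascorbic acid, 10 mM sodium fumarate, catalase and 10 mM tyramine in 0.1 M sodium acetate pH 5.0. Rates corrected for nonenzymatic ascorbate oxidation. IC50 from duplicates in at least three separate experiments, mean ± SD.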

In assay [3] the test system is Rattus norvegicus. Kind of assay: Mean arterial blood pressure was determined in SHR (spontaneous hypertensive rat) with administration at the dose of 100 mg/kg (po). Format: functional. The gist of the method:
as §1

For assay [4], the system named is Rattus norvegicus. Kind of assay: Mean arterial blood pressure was determined in SHR (spontaneous hypertensive rat) with administration at peroral dose of 50 mg/kg. Format: functional. Conditions: route oral. The method in brief:
as §1

Assay [5] deals with Rattus norvegicus. Kind of assay: Mean arterial blood pressure was determined in SHR (spontaneous hypertensive rat) with administration at peroral dose of 25 mg/kg. The assay is classed as functional. Conditions: route oral. The method in brief:
as §1

The test system of assay [6] is Rattus norvegicus. The assay can be described thus: Duration of activity of compound in SHR (spontaneous hypertensive rat) at the dose of 50 mg/kg (po). The assay is classed as functional. The method in brief:
as §1

Assay [7] can be described thus: DBH (dopamine beta-hydroxylase) activity expressed as Ki value determined by degree to which compound inhibited conversion of tyramine to octopamine. The gist of the method: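 Bovine adrenal medulla DBH, purified in-house (sp act. 44 µmol/min/mg). Incubated at 37 °C, atmospheric pressure, in 0.2 M acetate pH 5.5 with 10 mM ascorbate, 20 mM fumarate, […] and 1300 units catalase. Octopamine formed from tyramine measured by reverse-phase HPLC with fluorescence detection (ex 275, em 315 nm). Six inhibitor and four substrate concentrations tested, DMSO ≤3% final, duplicates; Ki from Dixon analysis.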

The subject of assay [8] is Rattus norvegicus. The assay can be described thus: Mean arterial blood pressure was determined in SHR (spontaneous hypertensive rat) with control at a peroral dose of 50 mg/kg. The assay is classed as functional. Conditions: route oral. The method in brief:
as §1

A short description of assay [9]: Antihypertensive activity was determined by its ability to increase DA/NE ratio of mesenteric artery 6 hr after oral administration in fasted SHR (spontaneous hypertensive rat) at the dose of 100 mg/kg (po). Format: functional. The method in brief: (§2)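 Male fasted SHR given compound orally as a suspension in 50% PEG 400 (0.4 mL/100 g), or vehicle alone. Killed 6 h after dosing. Mesenteric artery homogenized in 0.2 M HClO4 with DTT, EGTA and DHBA internal standard. Catecholamines adsorbed on alumina, eluted with 0.1 M H3PO4, and DA and NE quantified by reverse-phase HPLC. Ratio reported as mean ± SD and compared with vehicle by 2-tailed t test.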

Assay [10] relates to Rattus norvegicus. The assay can be described thus: Duration of activity of compound in SHR (spontaneous hypertensive rat) at the dose of 100 mg/kg (po). Format: functional. The method in brief: as §1
For assay [11], the system named is Rattus norvegicus. Kind of assay: Mean arterial blood pressure was determined in SHR (spontaneous hypertensive rat) with control at a peroral dose of 25 mg/kg. Format: functional. The conditions noted are these: route oral. The method in brief:
as §1

A short description of assay [12]: Antihypertensive activity was determined by its ability to increase DA/NE ratio of mesenteric artery 6 hr after oral administration in fasted SHR at the dose of 50 mg/kg (po). The assay is classed as functional. The gist of the method: as §2
Assay [13] is described as follows: Antihypertensive activity as ability to increase tissue DA/NE ratio of mesenteric artery 6 hr after oral administration in fasted SHR (spontaneous hypertensive rat) at the dose of 25 mg/kg (po). Format: functional. The gist of the method:
as §2

A short description of assay [14]: Antihypertensive activity determined as ability to increase tissue DA/NE ratio of mesenteric artery 6 hr after oral administration in fasted SHR (spontaneous hypertensive rat). The assay is classed as functional. The method in brief:
as §2

Assay [15] deals with Rattus norvegicus. Kind of assay: Duration of activity of compound in SHR (spontaneous hypertensive rat) at the dose of 25 mg/kg (po). The assay is classed as functional. The method in brief: as §1

Bounds are passed on as bounds.

What is called IC50 is the midpoint of a concentration-inhibition curve. A word on the Ki: it is the equilibrium dissociation constant of an inhibitor or competing ligand from its target. For `Sc1nccn1CCc1cccs1`, the “Mean arterial blood pressure” value in the assay on Rattus norvegicus [1] was 170 mmHg; in the assay with Rattus norvegicus [3], 126 mmHg; in the assay with Rattus norvegicus [4], 137 mmHg; with Rattus norvegicus [5], 137 mmHg; in the assay on Rattus norvegicus [8], 172 mmHg; with Rattus norvegicus [11], 148 mmHg. Moreover, the IC50 in assay [2] is 114 nM. Besides, the Duration in the assay with Rattus norvegicus [6] is 8 h; in the assay on Rattus norvegicus [10], 20 h; with Rattus norvegicus [15], under 1 h. Further, the Ki in [7] came to 25.5 nM. Further, the DA/NE ratio is listed as 0.333 in assay [9], 0.269 in assay [12], 0.214 in [13] and 0.072 in assay [14].
As to `Sc1nccn1CCc1ccsc1`, the IC50 in assay [2] came to 130 nM. The same compound had a Ki in assay [7] of 25 nM.
Taken in the same sequence, the figures for `Sc1nccn1Cc1cccs1` were 4800 nM and 740 nM.
As to `S=c1[nH]ccn1Cc1ccco1`, the IC50 in [2] stood at 6300 nM. That is a single-digit micromolar value.
`Sc1nccn1CCCCc1cccs1`: the IC50 in assay [2] was 3600 nM. For the same compound, affinity in [7] was put at a Ki of 1400 nM.
As for `Fc1ccc(Cn2ccnc2S)s1`, the IC50 in assay [2] is 4600 nM.
`Fc1cc(F)cc(Cn2cc[nH]c2=S)c1` yielded an IC50 in assay [2] of 210 nM. This compound showed a Ki in [7] of 60 nM.
Regarding `Sc1nccn1Cc1ccc(Cl)s1`, in assay [2], the IC50 amounted to 1000 nM.
Compound `Sc1nccn1Cc1ccsc1` registered an IC50 in assay [2] of 5300 nM.
In assay [2], `Cc1ccc(CCn2ccnc2S)s1` showed an IC50 of 491 nM. In assay [7], affinity was put at a Ki of 160 nM.
Compound `Sc1nccn1CCCc1cccs1` returned an IC50 in assay [2] of 1900 nM. Besides, the affinity in [7], expressed as Ki, was 480 nM.
